# Screening results as filed in PubChem BioAssay.
# An excerpt weighted towards active compounds, which were near 2.3% of everything screened.
# TRPC4 act = TRPC4 (mouse) channel activation; Q9QUQ5; 310,000 tested, 0.49% active; HEK293 TRPC4beta/mu-opioid, Fluo4 calcium fluorescence; hits give high values; B-score at 10 µM;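 active = B-score above 5 SD of library B-scores, and initial fluorescence ratio not above library mean plus 5 SD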;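 also: positive B-score marks a calcium rise read as TRPC4 activation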
#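 Assay system: HEK293 stable line with TRPC4beta plus mu-opioid receptor. Times: dye 45 min RT, read 110 s. Measured by: kinetic Fluo4 calcium fluorescence. Measure: B score of integrated ratio. Controls: assay buffer as low control, maximal DAMGO as high control.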
# TRPC4 PAM = allosteric potentiators of mouse TRPC4 channel. Q9QUQ5. HEK293 TRPC4beta/mu-opioid, DAMGO EC20, Fluo-4 Ca2+ flux; hits give high values. B-score at 10 µM. 310,000 tested, 0.42% active. AID 2227;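 active = B-score of calcium response area above 5 SD of library B-scores, with initial fluorescence ratio within 5 SD of library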;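 also: B-score of integrated fluorescence ratio over time as area under calcium response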
# TRPC6 inh = blocks the mouse TRPC6 cation channel | 310,000 tested, 1.1% active | AID 2553 | HEK293-TRPC6, membrane potential dye, ACh-evoked depolarization; hits give low values | Q61143 | B-score at 10 µM;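 active = B-score under library mean minus 3 SD, initial fluorescence not abnormally high, positive integrated signal ratio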;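 also: B-score derived from integrated fluorescence ratio over the kinetic read; more negative B-score means stronger inhibition of depolarization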
# TRPC4 block = inhibitors of mouse TRPC4 channel | Q9QUQ5 | HEK293 TRPC4beta/mu-opioid, DAMGO-evoked Fluo4 calcium flux; hits give low values | B-score at 10 µM | 300,000 tested, 0.39% active | AID 2247;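 active = B-score over 3 SD under the library average, no early fluorescence shift, positive overall ratio signal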
#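 material = TRPC4beta/mu-opioid receptor HEK293 cell line | probe or stimulus = sequential submaximal and maximal DAMGO stimulation | compound dosing = one concentration per compound | measured by = Fluo4 Ca2+ flux fluorescence | evaluation = integrated fluorescence ratio relative to baseline, converted to per-well B score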
# TRPC6 act = activators of mouse TRPC6 channel | HEK293-TRPC6 membrane potential dye fluorescence; hits give high values | 310,000 tested, 0.13% active | B-score at 10 µM;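 active = B-score of the integrated fluorescence ratio above library mean plus 3 SD, and starting fluorescence ratio within library mean plus 5 SD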;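 also: higher score means more depolarization so channel activation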
# TRPC4 sel inh 2 = second selectivity test of TRPC6 inhibitors: effect on mouse TRPC4; shares compounds with TRPC6 inh; HEK293 TRPC4/MOR, membrane potential dye fluorescence; channel activated by saturating DAMGO dose; inhibition, % at 10 µM; 920 tested, 42% active; AID 2776;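 active = compounds whose fluorescence signal differed from control wells by over 3 SD, either direction, in both duplicate plates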
# TRPC4 spec = tests whether TRPC6 inhibitors also affect mouse TRPC4 | shares compounds with TRPC6 inh | HEK293 TRPC4/mu-opioid, membrane potential fluorescence | activity change, negative = inhibition, % at 10 µM | 920 tested, 61% active | AID 2777;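 active = rise or fall in signal beyond 3 SD of buffer-only wells in both replicate plates, either sign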;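 also: integrated kinetic ratio of fluorescence range over baseline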
# HEK293 MPD ctr 2-1 = parental HEK293 nonspecific activity of TRPC6 inhibitors, second screen. 920 tested, 31% active. shares compounds with TRPC6 inh. signal change vs control, % at 10 µM. parental HEK293 membrane potential dye fluorescence; maximal acetylcholine challenge after compound addition. AID 2779;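 active = membrane potential signal moving either way by over 3 SD of the maximum-effect control, in both duplicate plates, meaning non-specific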
# HEK293 MPD ctr-1 = parental HEK293 nonspecific activity of TRPC6 inhibitors | shares compounds with TRPC6 inh | parental HEK293 membrane potential dye fluorescence | membrane potential signal change, % at 10 µM | 920 tested, 60% active | AID 2780;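 active = membrane potential signal shifting up or down by more than 3 SD of buffer-only wells, on both duplicate plates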
# HEK293 MPD ctr-2 = checks TRPC6 modulator effects in parental HEK293 cells; shares compounds with TRPC6 inh; membrane potential dye fluorescence; membrane potential signal change, % at 10 µM; 2,400 tested, 51% active; AID 488924;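 active = membrane potential signal moves up or down beyond 5 SD from buffer-only wells, on both duplicate plates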
# HEK293 MPD ctr 2-2 = second check of TRPC6 modulator effects in parental HEK293 cells; shares compounds with TRPC6 inh; membrane potential dye fluorescence; after compound, maximal acetylcholine stimulation; inhibition, % at 10 µM; 2,400 tested, 14% active; AID 488926;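 active = membrane potential signal drops by more than 5 SD from the mean control signal, in both duplicate plates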;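 also: plate controls were acetylcholine ECmax control wells for no effect and buffer only wells for full effect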
# TRPC4 ctr mod = selectivity of TRPC6 modulators against mouse TRPC4. shares compounds with TRPC6 inh. HEK293 TRPC4/mu-opioid, membrane potential fluorescence. percent change from control (negative = decrease, positive = increase), % at 10 µM. 2,400 tested, 69% active;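 active = membrane potential signal moved up or down beyond 5 SD of buffer control wells, in both duplicate plates, actives on both sides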;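 also: plate controls were assay buffer wells for no effect and DAMGO maximal-effect wells for full effect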
# TRPC4/MOR inh 2 = second check of whether TRPC6 modulators also affect mouse TRPC4; inhibition, % at 10 µM; 2,400 tested, 55% active; shares compounds with TRPC6 inh; HEK293 TRPC4/mu-opioid, membrane potential dye fluorescence; stimulated with maximal-effect DAMGO;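 active = drop in membrane potential signal beyond 5 SD of the control wells in both duplicate plates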;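 also: TRPC4 counter screen for TRPC6 hits run under conditions tuned for TRPC6 not TRPC4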
# TRPC6 inh conf = confirmation of mouse TRPC6 inhibitors; shares compounds with TRPC6 inh; HEK293-TRPC6, membrane potential dye, ACh-evoked depolarization; inhibition, % at 10 µM; 3,300 tested, 43% active; AID 488960;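 active = fluorescence ratio falls more than 5 SD below the full-stimulation control mean, in both duplicate runs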;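 also: integrated fluorescence ratio of peak minus minimum over baseline after agonist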
# TRPC6 act confirm = confirmation of mouse TRPC6 activators; 2,800 tested, 11% active; shares compounds with TRPC6 inh; activation, % at 10 µM; AID 488961; HEK293-TRPC6 membrane potential dye fluorescence, FDSS;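 active = ratio signal rise beyond 5 SD above unstimulated control wells' mean, seen in both duplicate runs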;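 also: plate controls were buffer EC0 wells for no effect and acetylcholine ECmax response for full effect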
# Active calls of the source: *; i = inactive; . = no result given; + = active, no number.
SMILES,TRPC4 act,TRPC4 PAM,TRPC6 inh,TRPC4 block,TRPC6 act,HEK293 MPD ctr-2,HEK293 MPD ctr 2-2,TRPC4 ctr mod,TRPC4/MOR inh 2,TRPC6 inh conf,TRPC6 act confirm,others
NS(=O)(=O)c1ccc(NC(=O)NC2CC(=O)N(c3ccc4c(c3)OCCO4)C2)cc1 (stereo not given),i,i,i,i,i,.,.,.,.,.,.,
COC(=O)c1ccc(CN2CCCC(CCC(=O)NCc3ccc(C)o3)C2)cc1 (stereo not given),i,i,-7.9*,i,i,.,.,.,.,56%*,i,TRPC4 sel inh 2=i;TRPC4 spec=0.0%*;HEK293 MPD ctr 2-1=i;HEK293 MPD ctr-1=3.2%*
Cc1cc(NC(=O)CSCC(=O)Nc2ccccc2Oc2ccccc2)no1,i,i,i,i,i,.,.,.,.,.,.,
CN1CCN(C2=Nc3c(Cl)cc(Cl)c4cccc2c34)CC1,i,i,i,i,i,.,.,.,.,.,.,
N#Cc1cccc(Nc2c3c(nc4ccccc24)CCC3)c1,i,i,i,i,i,.,.,.,.,.,.,
CCNC(=O)c1cc2c(=O)n3cccc(C)c3nc2n(Cc2ccc(C)cc2)c1=N,i,i,-6.1*,i,i,-146%*,i,-28%*,40%*,i,i,
O=C(OCCN1CCCC1)C1(c2ccccc2)CCCC1,i,i,-8*,i,i,.,.,.,.,64%*,.,TRPC4 sel inh 2=i;TRPC4 spec=9.8%*;HEK293 MPD ctr 2-1=16%*;HEK293 MPD ctr-1=13%*
N#Cc1c(NCCN)nc(-c2ccco2)c2c1CCCC2,i,i,-8.6*,i,i,-258%*,89%*,-46%*,75%*,76%*,i,
COc1ccc(-c2nnc(-c3cc4c(ccc5ccccc54)oc3=O)o2)cc1,i,i,i,i,i,.,.,.,.,.,.,
N#Cc1cc2c(=O)n3ccccc3nc2n(CCCN2CCOCC2)c1=O,i,i,-12*,i,i,-285%*,85%*,-48%*,49%*,56%*,i,
O=C(COc1ccc(Cl)cc1Cl)Nc1ccc(CN2CCCCC2)cc1,i,i,-5.3*,i,i,194%*,i,34%*,54%*,i,.,
COc1ccc(-n2cc(CNCCCn3ccnc3)c(-c3cccc(F)c3)n2)cc1,i,i,-6*,i,i,i,i,-8.5%*,74%*,42%*,i,
CCn1c2ccccc2c2cc(NC(=O)COC(=O)c3ccc(NC(=O)CC#N)cc3)ccc21,i,i,i,i,i,.,.,.,.,.,.,
Cc1ccc(CNC(=O)C2CCCN2S(=O)(=O)c2ccc(Cl)cc2)cc1 (stereo not given),i,i,-5.4*,i,i,i,i,i,i,i,i,
Clc1ccccc1OCCCCn1ccnc1,i,i,i,i,i,.,.,.,.,.,.,
COc1ccc(N2CCN(c3nccs3)CC2)cc1,i,i,i,i,i,.,.,.,.,.,.,
Cc1c(C)n(Cc2ccccc2)c2ncnc(NN)c12,i,i,i,i,i,.,.,.,.,.,.,
CN(C)C(=O)c1c([N+](=O)[O-])c(C(C)(C)C)nn1C,i,i,-6.2*,i,i,i,i,i,i,i,i,
CC(C)c1[nH]nc2c1C(Cc1ccccc1)C(C#N)=C(N)O2 (stereo not given),i,i,-6.4*,i,i,i,i,i,i,i,i,
c1ccc2oc(C3=NNC(=NC4CC4)SC3)cc2c1,i,i,-8.4*,i,i,.,.,.,.,i,i,TRPC4 sel inh 2=i;TRPC4 spec=i;HEK293 MPD ctr 2-1=i;HEK293 MPD ctr-1=i
COc1ccc(N2C(=O)CSC23C(=O)Nc2ccccc23)cc1 (stereo not given),i,i,i,i,i,.,.,.,.,.,.,
OCCn1c(-c2ccc(F)cc2)csc1=Nc1ccccc1,i,i,-7.5*,i,i,120%*,i,12%*,31%*,74%*,.,
c1ccc(C[n+]2cccc3c4ccccc4ccc32)cc1,i,i,-9.7*,i,i,-274%*,71%*,-46%*,64%*,68%*,i,
O=C(Nc1ccccn1)c1ccc(Cl)c(S(=O)(=O)N2CCCCCC2)c1,i,i,i,i,i,.,.,.,.,.,.,
CCOC(=O)c1c(N)sc2c1CCN(CCc1ccccc1)C2,i,i,-5.9*,i,i,i,i,22%*,34%*,i,i,
COC(=O)c1c(NC(=O)C(C)(C)C)sc2c1CCN(Cc1ccccc1)C2,i,i,i,i,i,.,.,.,.,.,.,
CN(C)c1ccc(/C=C/C(=O)c2cccnc2)cc1,i,i,i,i,133*,+,+,470%*,160%*,.,864%*,
c1ccc(-c2cn(-c3ccccc3)c3ncnc(N4CCCCC4)c23)cc1,i,i,i,i,i,.,.,.,.,.,.,
Cc1ccc(-n2c(-c3ccc(Cl)cc3)c[n+]3c2CCC3)cc1,i,i,-5.2*,i,i,i,i,i,46%*,i,i,
